Results pooled from the literature.
Compare with care: the assays were run in different laboratories.
Target: Serine/threonine-protein kinase WNK1 (WNK1, Homo sapiens, UniProt Q9H4A3)

Structure (SMILES)	assay	setting	remaining binding
O=C(NCCCN1CCOCC1)c1ccc(Nc2ncc(Cl)c(-c3ccc(Cl)s3)n2)cc1	binding, competition with immobilised ligand	1 µM	89%
Cc1nccc(COC(=O)N2C[C@@H]3[C@@H](CNC(=O)c4ccc5[nH]nnc5c4)[C@@H]3C2)n1	cell-free assay, competition with immobilised ligand	1 µM	86%
CCN1CCN(Cc2ccc(C(=O)Nc3ccc(C)c(Oc4ccc5c(c4)CC(=O)N5)c3)cc2C(F)(F)F)CC1	binding, competition with immobilised ligand	1 µM	100%
F[C@@H]1CCN(c2nccc(-c3cnn4ncccc34)n2)C1	binding	1 µM	100%
CS(=O)(=O)N1CCCC(NC(=O)[C@H](CCC2CCCCC2)NC(=O)c2ccc(CNC(=O)c3cnc4ccccn34)cc2)C1 (stereo partly drawn)	cell-free assay, competition with immobilised ligand	0.1 µM	99%
CNC(=O)[C@@H]1CC[C@@H](n2c(-c3ccc4cnccc4c3)nc3ccc(C(=O)NCc4cccc(C(N)=O)c4)cc32)C1	binding, competition with immobilised ligand	1 µM	100%
Cc1cc(-n2nc(Cc3cc(F)cc(C(F)(F)F)c3)nc2C)ccc1C(N)=O	cell-free assay, competition with immobilised ligand	1 µM	100%
c1cnn2ncc(-c3ccnc(N4CCC45COC5)n3)c2c1	binding	1 µM	100%
O=C1NC(c2ccccn2)Sc2ccccc21 (stereo not drawn)	cell-free assay, competition with immobilised ligand	1 µM	91%
CN(C)c1nccc(-c2cnn3ncccc23)n1	binding	1 µM	100%
Cc1nc(N2CC[C@@H](O)C2)ncc1-c1cc(C(F)(F)F)cc2[nH]ncc12	binding, competition with immobilised ligand	1 µM	71%
COc1cnc(Nc2cccc(S(N)(=O)=O)c2)nc1N1CCN(c2ccccc2)CC1	binding, competition with immobilised ligand	1 µM	88%
C[C@H]1CCN(c2nccc(-c3cnn4ncccc34)n2)C1	binding	1 µM	91%
CC(C)(O)c1cncc(-c2nc3ccc(F)cc3n2C2CC2)c1	cell-free assay, competition with immobilised ligand	1 µM	100%
N[C@H]1CCN(c2nccc(-c3cnn4ncccc34)n2)C1	binding	1 µM	8.4%
O=C(NCC1CCOCC1)c1n[nH]cc1NC(=O)c1c(F)cccc1F	binding, competition with immobilised ligand	1 µM	100%
CN(C)c1nccc(-c2cnc3ncccn23)n1	binding	1 µM	100%
O=C(c1ccc(Nc2ncc(Cl)c(-c3ccc(Cl)s3)n2)cc1)N1CCC(N2CCCC2)CC1	binding, competition with immobilised ligand	1 µM	95%
